A short description of experiment [1]: reduced viability of SK-BR-3 breast cancer cells – cell-based, 24 h, human, pilot screen (AID 572;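 active = viability at or below 10% of carrier control in both of two separate runs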;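 note: compound exposure lasted between 18 and 24 h rather than exactly 24 h; 100% = carrier-treated control wells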). The conditions noted are these: SK-BR-3 viability, CellTiter-Glo luminescence, at 10 µM, stronger effect = lower value.
A short description of experiment [2]: HUVEC growth inhibition – cell-based, human, primary screen (AID 575;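 active = viability at or below 30% in both replicate assays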;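 note: 100% = median of untreated cell wells with 0.1% DMSO on each plate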). Particulars: HUVEC proliferation, CellTiter-Glo luminescence, 72 h; at 10 µM; stronger effect = lower value. Summed up: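 Timing: 72 h treatment at 37 °C; material: HUVEC primary cells; technique: CellTiter-Glo luminescence measuring cellular ATP; controls: vehicle and MePR control wells; measure: percent of median DMSO-control luminescence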

A short description of experiment [3]: H69AR cell proliferation blockers – human, duplicate replicates, primary screen (AID 580).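 Note: 100% = mean luminescence of untreated wells and 0% = no signal.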 Particulars: H69AR lung tumor cells viability, ATP luminescence, 72 h; at 10 µM; stronger effect = lower value.
Experiment [4] can be described thus: MRP1 drug-resistance reversers in H69AR cells – cell-based, doxorubicin co-treatment, pilot screen (AID 601;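 active = viability loss from added drug above about 55%, and viability with drug at most 40%, in both replicates, limit read from the data, passing the limit was not always enough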). Particulars: CellTiter-Glo, 72 h, at 10 µM; for differential viability (reversal): stronger effect = higher value.
A short description of experiment [5]: yeast transport mutant growth inhibition pilot in 384-well plates, post-Golgi transport modulator project (AID 636; in the data active = inhibition above about 31%). The conditions noted are these: absorbance 615 nm, about 18 h, stronger effect = higher value.
Experiment [6] in a line: growth suppression of yeast trafficking mutant, preliminary HTS, modulators of trafficking downstream of Golgi apparatus project, 1536-format plate, OD 615 nm (AID 637; in the data active = inhibition above about 30%). The conditions noted are these: yeast transport mutant growth, absorbance 615 nm, 18 h; stronger effect = higher value.
[7] abbreviates: H69AR cells + 2 uM doxorubicin, measured here: viability with 2 uM doxorubicin, stronger effect = lower value.
The mark [8] stands for this setting: H69AR cells, compound alone cytotoxicity.

Calls of active or inactive are those of the source.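 Rule for the calls, unless noted: active = viability at or under a set limit in both replicates, limit being median viability minus 3 SD (cut at about 48% in these data, passing the limit was not always enough); inconclusive = at or under the limit in just one replicate; inactive = at or above the limit in both replicates.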

For `O=C(CN1CCC(n2nnc3ccccc32)CC1)Nc1ccc2c(c1)CCC2`, the viability in experiment [1] is 64% (inactive); in experiment [2] it was 92% (inactive); in experiment [3], 89.3% (inactive); in experiment [4] (setting [7]) it was 88.1%; in experiment [4] (setting [8]), 89.3%. In addition, the differential viability (reversal) in experiment [4] (H69AR cells + 2 uM doxorubicin) is 1.24% (inactive). Moreover, the values for the inhibition in experiment [5] and in experiment [6] were -8.63% (inactive) and 2% (inactive), respectively.

For the molecule `CCOC(=O)N1CCC(NC(=O)Cn2cc3c(n2)CCC(C)C3)CC1` (centres undefined), the viability in experiment [1] was 128% (inactive); in experiment [2] it was 93% (inactive); in experiment [3], 98.7% (inactive); in experiment [4] (setting [7]), 95.7%; in experiment [4] (setting [8]), 98.7%. Moreover, the differential viability (reversal) in experiment [4] (H69AR cells + 2 uM doxorubicin) is 3% (inactive). Besides, the figures for the inhibition in experiment [5] and in experiment [6] were -1.64% (inactive) and 18.7% (inactive), respectively.

`CCOc1ccccc1C(=O)Nn1c(C2CCC2)nc2ccccc2c1=O`: the viability in experiment [1] is 91% (inactive); in experiment [2] it was 91.1% (inactive); in experiment [3], 93.7% (inactive); in experiment [4] (setting [7]), 112%; in experiment [4] (setting [8]), 93.7%. Also, in experiment [4] (H69AR cells + 2 uM doxorubicin), the differential viability (reversal) was -18% (inactive). Besides, the inhibition in experiment [5] is -4.11% (inactive); in experiment [6], 2.55% (inactive).

Take `CC1(C)CC(=O)C2=C(C1)NC(=O)CC2C(=O)NCc1ccc(F)cc1` (centres undefined): the viability is 106% (inactive) in experiment [1]; 110% (inactive) in experiment [2]; 111% (inactive) in experiment [3]; 95.5% in experiment [4] (setting [7]); 111% in experiment [4] (setting [8]). Besides, in experiment [4] (H69AR cells + 2 uM doxorubicin), the differential viability (reversal) is 15.3% (inactive). Moreover, the inhibition is -4.05% (inactive) in experiment [5] and 1.64% (inactive) in experiment [6].

Turning to `O=C(CSc1nc(N2CCCCC2)nc(N2CCCCC2)n1)Nc1nccs1`, the viability in experiment [1] is 123% (inactive); in experiment [2] it was 85.4% (inactive); in experiment [3], 77.3% (inactive); in experiment [4] (setting [7]), 72.5%; in experiment [4] (setting [8]), 77.3%. Also, the differential viability (reversal) in experiment [4] (H69AR cells + 2 uM doxorubicin) was 4.8% (inactive). Moreover, the inhibition in experiment [5] was -2.21% (inactive); in experiment [6], -7.21% (inactive).

As to `Cc1ccc2c(C(=O)CN3CCSCC3)c(C)[nH]c2c1`, the viability in experiment [1] is 120% (inactive); in experiment [2], 91.8% (inactive); in experiment [3], 74.2% (inactive); in experiment [4] (setting [7]), 75%; in experiment [4] (setting [8]), 74.2%. Also, the differential viability (reversal) in experiment [4] (H69AR cells + 2 uM doxorubicin) was -0.745% (inactive). For the same molecule, the inhibition was -3.07% (inactive) in experiment [5] and -3.82% (inactive) in experiment [6].

On to `CCOC(=O)C1=C(C)Nc2nc(SCC(=O)OC)nn2C1c1cc(F)cc(F)c1` (centres undefined), for which the viability in experiment [1] is 91.5% (inactive); in experiment [2], 75.4% (inactive); in experiment [3], 92.9% (inactive); in experiment [4] (setting [7]) it was 85.7%; in experiment [4] (setting [8]) it was 92.9%. The differential viability (reversal) in experiment [4] (H69AR cells + 2 uM doxorubicin) was 7.16% (inactive). Besides, the inhibition in experiment [5] was -8.24% (inactive); in experiment [6] it was 2.06% (inactive).

As for `O=C(CN(c1ccc(F)cc1)S(=O)(=O)c1ccc2c(c1)OCCO2)Nc1cccnc1`, the viability is 77% (inactive) in experiment [1]; 89.5% (inactive) in experiment [2]; 100% (inactive) in experiment [3]; 101% in experiment [4] (setting [7]); 100% in experiment [4] (setting [8]). Besides, the differential viability (reversal) in experiment [4] (H69AR cells + 2 uM doxorubicin) was -0.85% (inactive). Further, the values for the inhibition in experiment [5] and in experiment [6] were -8.77% (inactive) and -3.82% (inactive), respectively.

With `CCCCOc1ccc(N(CC(=O)NC2CCCC2)C(=O)CCC(=O)Nc2ccccn2)cc1`, the viability was 101% (inactive) in experiment [1]; 71.7% (inactive) in experiment [2]; 69.4% (inactive) in experiment [3]; 64.4% in experiment [4] (setting [7]); 69.4% in experiment [4] (setting [8]). Further, the differential viability (reversal) in experiment [4] (H69AR cells + 2 uM doxorubicin) is 5% (inactive). The inhibition in experiment [5] was -1.3% (inactive); in experiment [6], 2.95% (inactive).

With `COCCCNC(=O)CCCn1c(=O)c2ccccc2n(CC(=O)Nc2c(C)cccc2C)c1=O`, the viability in experiment [1] is 99% (inactive); in experiment [2], 97.6% (inactive); in experiment [3] it was 93.1% (inactive); in experiment [4] (setting [7]), 88.2%; in experiment [4] (setting [8]), 93.1%. Further, the differential viability (reversal) in experiment [4] (H69AR cells + 2 uM doxorubicin) was 4.87% (inactive). Moreover, the inhibition in experiment [5] is -1.69% (inactive); in experiment [6], -1.31% (inactive).

Turning to `COc1ccc(CCN(Cc2cc3cccc(C)c3[nH]c2=O)C(=O)N2CCCC2)cc1OC`, the viability in experiment [1] is 106% (inactive); in experiment [2], 104% (inactive); in experiment [3], 98.8% (inactive); in experiment [4] (setting [7]) it was 97.3%; in experiment [4] (setting [8]) it was 98.8%. Moreover, in experiment [4] (H69AR cells + 2 uM doxorubicin), the differential viability (reversal) was 1.51% (inactive). Moreover, the results for the inhibition in experiment [5] and in experiment [6] were -2.6% (inactive) and -0.36% (inactive), respectively.

With `CC(=O)OCC(=O)[C@H]1CC[C@H]2[C@@H]3CC=C4C[C@@H](O)CC[C@]4(C)[C@H]3CC[C@]12C`, the viability in experiment [1] was 87% (inactive); in experiment [2], 44.3% (inactive); in experiment [3] it was 96.8% (inactive); in experiment [4] (setting [7]), 92.3%; in experiment [4] (setting [8]), 96.8%. The differential viability (reversal) in experiment [4] (H69AR cells + 2 uM doxorubicin) was 4.54% (inactive). Also, the inhibition was -0.65% (inactive) in experiment [5] and 44.5% (active) in experiment [6].

For `O=c1oc2cc(O)ccc2c2oc3cc(O)ccc3c12`, the viability was 108% (inactive) in experiment [1]; 85.1% (inactive) in experiment [2]; 99.4% (inactive) in experiment [3]; 92.8% in experiment [4] (setting [7]); 99.4% in experiment [4] (setting [8]). Also, in experiment [4] (H69AR cells + 2 uM doxorubicin), the differential viability (reversal) is 6.57% (inactive). Besides, the results for the inhibition in experiment [5] and in experiment [6] were -5.19% (inactive) and 5.17% (inactive), respectively.

Regarding `C[C@]12CCC(=O)C=C1CC[C@@H]1[C@@H]2[C@@H](O)C[C@@]2(C)[C@H]1CC[C@]2(O)C(=O)CO`, the viability was 103% (inactive) in experiment [1]; 96.2% (inactive) in experiment [2]; 105% (inactive) in experiment [3]; 98.9% in experiment [4] (setting [7]); 105% in experiment [4] (setting [8]). Further, the differential viability (reversal) in experiment [4] (H69AR cells + 2 uM doxorubicin) was 5.76% (inactive). Moreover, the inhibition was -1.43% (inactive) in experiment [5] and -3.83% (inactive) in experiment [6].

As for `CN(C)C(=O)CN(C)S(=O)(=O)c1ccc(Cl)cc1`, the viability is 139% (inactive) in experiment [1]; 98.9% (inactive) in experiment [2]; 97.9% (inactive) in experiment [3]; 104% in experiment [4] (setting [7]); 97.9% in experiment [4] (setting [8]). The differential viability (reversal) in experiment [4] (H69AR cells + 2 uM doxorubicin) was -6.11% (inactive). Also, the inhibition in experiment [5] is -6.3% (inactive); in experiment [6], 1.82% (inactive).

Take `Nc1nnnn1NCc1cccc(OCc2ccccc2)c1`: the viability in experiment [1] was 112% (inactive); in experiment [2], 88.8% (inactive); in experiment [3], 104% (inactive); in experiment [4] (setting [7]) it was 89%; in experiment [4] (setting [8]), 104%. Besides, in experiment [4] (H69AR cells + 2 uM doxorubicin), the differential viability (reversal) was 15.4% (inactive). The inhibition in experiment [5] was -7.95% (inactive); in experiment [6] it was 3.71% (inactive).

For `Cc1cccc(C(=O)N(C)c2nnc(-c3ccncc3)s2)c1`, the viability was 98% (inactive) in experiment [1]; 92.5% (inactive) in experiment [2]; 85.8% (inactive) in experiment [3]; 89.4% in experiment [4] (setting [7]); 85.8% in experiment [4] (setting [8]). Moreover, in experiment [4] (H69AR cells + 2 uM doxorubicin), the differential viability (reversal) is -3.53% (inactive). In addition, the inhibition is -0.41% (inactive) in experiment [5] and 24.7% (inactive) in experiment [6].

In the case of `O=C(O)CCn1[nH]c(=O)ccc1=O`, the viability is 87% (inactive) in experiment [1]; 102% (inactive) in experiment [2]; 97.3% (inactive) in experiment [3]; 93.4% in experiment [4] (setting [7]); 97.3% in experiment [4] (setting [8]). Also, the differential viability (reversal) in experiment [4] (H69AR cells + 2 uM doxorubicin) is 3.97% (inactive). The inhibition in experiment [5] was -2.05% (inactive); in experiment [6] it was 1.77% (inactive).

The values above are taken from PubChem BioAssay.
